Measured values taken from ChEMBL document CHEMBL1772966, “3,5-Bis(benzylidene)-1-[3-(2-hydroxyethylthio)propanoyl]piperidin-4-ones: a novel cluster of potent tumor-selective cytotoxins” (J Med Chem, 2011).
pIC50: −log10 of the molar value. Active and inactive are the calls of the source. The rule behind the calls is not given here.

Key:
[1] = Anticancer activity against human Molt4/C8 cells after 72 hrs; type: functional, cell-based; conditions: MOLT-4, 72 h
[2] = system: CCRF-CEM; assay: Anticancer activity against human CEM cells after 72 hrs; type: functional, cell-based
[3] = system: L1210; assay: Anticancer activity against mouse L1210 cells after 48 hrs; type: functional, cell-based; conditions: L1210, 48 h
[4] = system: Mus musculus; assay: Neurotoxicity in mouse at 30 to 300 mg/kg, ip after 0.5 hrs by rotarod method; type: toxicity, organism-based; set-up: dose 30-300 mg/kg, route intraperitoneal; conditions: in vivo
Procedure, shortened: (§1)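 Mice given 30, 100 and 300 mg/kg by intraperitoneal injection; animals scored for mortality and neurotoxicity at 0.5 and 4 h after dosing.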

[5] = system: Mus musculus; assay: Toxicity in mouse assessed as mortality at 30 to 300 mg/kg, ip after 0.5 to 4 hrs; type: organism-based; set-up: dose 30-300 mg/kg, route intraperitoneal; conditions: in vivo
Procedure, shortened: (§2)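 Mice dosed intraperitoneally at 30, 100 and 300 mg/kg; animals observed for deaths and neurological deficit at 0.5 and 4 h after injection.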

[6] = system: MOLT-4; assay: Ratio of melphalan IC50 to compound IC50 for human Molt4/C8 cells; type: functional
[7] = system: HSC-3; assay: Selectivity index, ratio of average CC50 for normal human cell line to CC50 for human HSC3 cells
[8] = Cytotoxicity against human HGF cells after 48 hrs; type: cell-based
[9] = system: HL-60; assay: Selectivity index, ratio of average CC50 for normal human cell line to CC50 for human HL-60 cells
[10] = system: HSC-4; assay: Selectivity index, ratio of average CC50 for normal human cell line to CC50 for human HSC4 cells
[11] = system: HSC-2; assay: Selectivity index, ratio of average CC50 for normal human cell line to CC50 for human HSC2 cells
[12] = system: CCRF-CEM; assay: Ratio of melphalan IC50 to compound IC50 for human CEM cells; type: functional
[13] = Cytotoxicity against human HPLF cells after 48 hrs; type: cell-based
[14] = system: HL-60; assay: Cytotoxicity against human HL60 cells after 48 hrs; type: functional; conditions: HL-60, 48 h
[15] = Cytotoxicity against human HPC cells after 48 hrs; type: cell-based
[16] = system: HSC-3; assay: Cytotoxicity against human HSC3 cells after 48 hrs; type: functional; conditions: HSC-3, 48 h
[17] = system: HSC-4; assay: Cytotoxicity against human HSC4 cells after 48 hrs; type: functional; conditions: HSC-4, 48 h
[18] = system: HSC-2; assay: Cytotoxicity against human HSC2 cells after 48 hrs; type: functional; conditions: HSC-2, 48 h
[19] = system: HL-60; assay: Induction of mitochondrial pathway-dependent apoptosis in human HL60 cells assessed as DNA fragmentation at 0.5 to 8 uM after 6 hrs by agarose gel electrophoresis; type: functional, cell-based
Procedure, shortened: (§3)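 Cells exposed 6 h to a range of concentrations; a UV-irradiated comparison was given 1 min of UV. Treated and control cells were then held 3 h in regular culture medium, after which DNA was extracted and run on 2% agarose gel electrophoresis.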

[20] = system: HSC-2; assay: Induction of mitochondrial pathway-dependent apoptosis in human HSC2 cells assessed as caspase 3 activation at 1 to 3 uM; type: functional, cell-based
Procedure, shortened: (§4)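 Caspase-3 activity measured in lysates of treated HL-60 and HSC-2 cells: 100 μg protein per assay, incubated 2 h with the substrate. Mean ± SD of three experiments.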

[21] = system: KM12; assay: Anticancer activity against human KM12 cells; type: functional, cell-based
[22] = system: HSC-2; assay: Induction of mitochondrial pathway-dependent apoptosis in human HSC2 cells assessed as DNA fragmentation at 0.5 to 8 uM after 6 hrs by agarose gel electrophoresis; type: functional, cell-based; procedure, shortened: as §3
[23] = system: HCT-116; assay: Anticancer activity against human HCT116 cells; type: functional, cell-based
[24] = system: HL-60; assay: Induction of mitochondrial pathway-dependent apoptosis in human HL60 cells assessed as caspase 3 activation at 1 to 3 uM; type: functional, cell-based; procedure, shortened: as §4
[25] = system: COLO 205; assay: Anticancer activity against human COLO205 cells; type: functional, cell-based
[26] = system: HT-29; assay: Anticancer activity against human HT-29 cells; type: functional, cell-based
[27] = system: L1210; assay: Ratio of melphalan IC50 to compound IC50 for mouse L1210 cells; type: functional
[28] = system: SW-620; assay: Anticancer activity against human SW620 cells; type: functional, cell-based
[29] = system: HCC 2998; assay: Anticancer activity against human HCC2998 cells; type: functional, cell-based
[30] = system: RPMI-8226; assay: Anticancer activity against human RPMI8226 cells; type: functional, cell-based
[31] = system: HCT-15; assay: Anticancer activity against human HCT15 cells; type: functional, cell-based
[32] = system: Mus musculus; assay: Neurotoxicity in mouse at 30 to 300 mg/kg, ip after 0.5 to 4 hrs by rotarod method; type: toxicity, organism-based; set-up: dose 30-300 mg/kg, route intraperitoneal; conditions: in vivo; procedure, shortened: as §2
[33] = system: CCRF-CEM; assay: Anticancer activity against human CCRF-CEM cells; type: functional, cell-based
[34] = system: K562; assay: Anticancer activity against human K562 cells; type: functional, cell-based
[35] = system: HL-60; assay: Anticancer activity against human HL60 cells; type: functional, cell-based
[36] = system: Mus musculus; assay: Neurotoxicity in mouse at 30 to 300 mg/kg, ip after 4 hrs by rotarod method; type: toxicity, organism-based; set-up: dose 30-300 mg/kg, route intraperitoneal; conditions: in vivo; procedure, shortened: as §1

O=C1/C(=C/c2ccccc2)CN(C(=O)CCSCCS(=O)(=O)O)C/C1=C\c1ccccc1
pIC50 [1]: 3.84 | pIC50 [2]: 3.90 | pIC50 [3]: 3.63 | Activity [4]: Toxic | Activity [5]: Non-toxic

O=C1/C(=C/c2ccccc2)CN(C(=O)CCSCCO)C/C1=C\c1ccccc1
Ratio IC50 [6]: 4.9 | Ratio [7]: 5.3 | CC50 at 48 h [8]: 17 µM | Ratio [9]: 8.7 | Ratio [10]: 11.3 | Ratio [11]: 9.2 | Ratio IC50 [12]: 4.3 | CC50 at 48 h [13]: 13 µM | pIC50 [1]: 6.18 | pIC50 [2]: 6.24 | CC50 [14]: 1700 nM | pIC50 [3]: 5.42 | CC50 at 48 h [15]: 14 µM | CC50 [16]: 2800 nM | CC50 [17]: 1300 nM | CC50 [18]: 1600 nM

O=C1/C(=C/c2ccc(Cl)cc2)CN(C(=O)CCSCCO)C/C1=C\c1ccc(Cl)cc1
Ratio IC50 [6]: 7.6 | Activity [19]: Active | Ratio [7]: 8.3 | Activity [20]: Active | CC50 at 48 h [8]: 8.3 µM | pIC50 [21]: 6.72 | Activity [22]: Active | pIC50 [23]: 6.77 | Activity [24]: Active | Ratio [9]: 8 | pIC50 [25]: 6.34 | Ratio [10]: 15.8 | Ratio [11]: 17.1 | pIC50 [26]: 6.59 | Ratio IC50 [12]: 3.6 | CC50 at 48 h [13]: 8.6 µM | Ratio IC50 [27]: 43 | pIC50 [28]: 6.77 | pIC50 [1]: 6.38 | pIC50 [29]: 5.96 | pIC50 [2]: 6.16 | CC50 [14]: 1000 nM | pIC50 [30]: 7.10 | pIC50 [31]: 6.59 | pIC50 [3]: 5.19 | Activity [32]: Non-toxic | CC50 at 48 h [15]: 7.2 µM | CC50 [16]: 970 nM | CC50 [17]: 510 nM | pIC50 [33]: 6.68 | CC50 [18]: 470 nM | Activity [5]: Non-toxic | pIC50 [34]: 7.00 | pIC50 [35]: 6.49

O=C1/C(=C/c2ccc(Cl)cc2)CN(C(=O)CCSCCS(=O)(=O)O)C/C1=C\c1ccc(Cl)cc1
pIC50 [21]: 4.60 | pIC50 [23]: 4.55 | pIC50 [25]: 4.62 | pIC50 [26]: 4.60 | pIC50 [28]: 4.53 | pIC50 [1]: 4.45 | pIC50 [29]: 4.65 | pIC50 [2]: 4.38 | pIC50 [30]: 4.74 | pIC50 [31]: 4.52 | pIC50 [3]: 4.00 | Activity [32]: Non-toxic | pIC50 [33]: 5.03 | Activity [5]: Non-toxic | pIC50 [34]: 4.55 | pIC50 [35]: 4.59

COc1ccc(/C=C2\CN(C(=O)CCSCCS(=O)(=O)O)C/C(=C\c3ccc(OC)cc3)C2=O)cc1
pIC50 [21]: 4.52 | pIC50 [23]: 4.48 | pIC50 [25]: < 4.00 | pIC50 [26]: 4.38 | pIC50 [28]: 4.42 | pIC50 [1]: 3.81 | pIC50 [29]: 4.51 | pIC50 [2]: 3.70 | pIC50 [30]: 4.61 | pIC50 [31]: < 4.00 | pIC50 [3]: 3.64 | Activity [36]: Toxic | Activity [4]: Toxic | pIC50 [33]: < 4.00 | Activity [5]: Non-toxic | pIC50 [34]: 4.26 | pIC50 [35]: < 4.00

O=c1[nH]cc(F)c(=O)[nH]1 [FLUOROURACIL]
pIC50 [21]: 5.08 | pIC50 [23]: 5.07 | pIC50 [25]: 5.38 | pIC50 [26]: 4.99 | pIC50 [28]: < 4.00 | pIC50 [29]: 4.87 | pIC50 [31]: 5.01 | pIC50 [33]: 4.48 | pIC50 [34]: 5.62 | pIC50 [35]: < 4.00

Cc1ccc(/C=C2\CN(C(=O)CCSCCS(=O)(=O)O)C/C(=C\c3ccc(C)cc3)C2=O)cc1
pIC50 [1]: 4.10 | pIC50 [2]: 3.71 | pIC50 [3]: 3.70 | Activity [4]: Toxic | Activity [5]: Non-toxic

COc1ccc(/C=C2\CN(C(=O)CCSCCS)C/C(=C\c3ccc(OC)cc3)C2=O)cc1
pIC50 [1]: 5.56 | pIC50 [2]: 5.49 | pIC50 [3]: 4.96 | Activity [4]: Toxic | Activity [5]: Non-toxic

COc1ccc(/C=C2\CN(C(=O)CCSCCO)C/C(=C\c3ccc(OC)cc3)C2=O)cc1
Ratio IC50 [6]: 2 | Ratio [7]: 4.8 | CC50 at 48 h [8]: 17 µM | pIC50 [21]: 5.70 | pIC50 [23]: 5.82 | Ratio [9]: 4.9 | pIC50 [25]: 5.60 | Ratio [10]: 6.5 | Ratio [11]: 6.5 | pIC50 [26]: 5.62 | Ratio IC50 [12]: 6.6 | CC50 at 48 h [13]: 16 µM | Ratio IC50 [27]: 6.6 | pIC50 [28]: 5.67 | pIC50 [1]: 5.78 | pIC50 [29]: 5.70 | pIC50 [2]: 5.45 | CC50 [14]: 3200 nM | pIC50 [30]: 6.48 | pIC50 [31]: 5.66 | pIC50 [3]: 4.71 | Activity [32]: Non-toxic | CC50 at 48 h [15]: 14 µM | CC50 [16]: 3300 nM | CC50 [17]: 2400 nM | pIC50 [33]: 6.33 | CC50 [18]: 2410 nM | Activity [5]: Non-toxic | pIC50 [34]: 5.54 | pIC50 [35]: 5.77

O=C1/C(=C/c2ccc([N+](=O)[O-])cc2)CN(C(=O)CCSCCO)C/C1=C\c1ccc([N+](=O)[O-])cc1
Ratio IC50 [6]: 6.7 | Activity [19]: Active | Ratio [7]: 8.5 | Activity [20]: inactive | CC50 at 48 h [8]: 5.4 µM | pIC50 [21]: 6.77 | Activity [22]: inactive | pIC50 [23]: 6.96 | Activity [24]: Active | Ratio [9]: 13.3 | pIC50 [25]: 7.22 | Ratio [10]: 15.5 | Ratio [11]: 17.3 | pIC50 [26]: 7.00 | Ratio IC50 [12]: 5.1 | CC50 at 48 h [13]: 6.4 µM | Ratio IC50 [27]: 96 | pIC50 [28]: 7.15 | pIC50 [1]: 6.31 | pIC50 [29]: 6.55 | pIC50 [2]: 6.32 | CC50 [14]: 440 nM | pIC50 [30]: 7.70 | pIC50 [31]: 6.68 | pIC50 [3]: 5.41 | Activity [32]: Non-toxic | CC50 at 48 h [15]: 5.8 µM | CC50 [16]: 690 nM | CC50 [17]: 380 nM | pIC50 [33]: 7.40 | CC50 [18]: 340 nM | Activity [5]: Non-toxic | pIC50 [34]: 7.22 | pIC50 [35]: 7.00

O=C1/C(=C/c2ccc([N+](=O)[O-])cc2)CN(C(=O)CCSCCS(=O)(=O)O)C/C1=C\c1ccc([N+](=O)[O-])cc1
pIC50 [1]: 5.16 | pIC50 [2]: 5.13 | pIC50 [3]: 4.94 | Activity [32]: Non-toxic | Activity [5]: Non-toxic
